Key:
Type in all cases: ADME
Conditions in all cases: buffer
[1] = Compound was evaluated for its hydrolysis at pH 10 half-life period (T1/2)
Outline: (§1)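 Alkaline hydrolysis, i.e. chemical reactivity of the lactam ring with hydroxide ion, followed by pH stat at the pH named in the line. Ionic strength (μ) was 0.5 and the temperature 35 °C. Pseudo-first-order rate constants and half-lives were obtained under these conditions. Some entries are single determinations.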

[2] = Compound was evaluated for its hydrolysis at pH 9 expressed as pseudo first order rate constant (K) (micro = 0.5); outline: as §1
[3] = Compound was evaluated for its hydrolysis at pH 9 half life period (T1/2); outline: as §1
[4] = Compound was evaluated for its hydrolysis at pH 10 expressed as pseudo first order rate constant (K) (micro = 0.5); outline: as §1
[5] = Compound was evaluated for its hydrolysis at pH 9 for half life period (T1/2); outline: as §1

Row | half-life [1] | k [2] | half-life [3] | k [4] | half-life [5] | SMILES
1 | 285 min | 0.0144 h⁻¹ | 2880 min | 0.146 h⁻¹ | – | CO/N=C(/C(=O)NC1CCN2CC(C(=O)[O-])=C(C(=O)[O-])N2C1=O)c1csc(N)n1.[Na+].[Na+] (stereo not given)
2 | – | 1.73 h⁻¹ | 24 min | – | – | CO/N=C(/C(=O)NC1CN2CC(C#N)=C(C(=O)O)N2C1=O)c1csc(N)n1 (stereo not given)
3 | 128 min | – | – | 0.324 h⁻¹ | – | CO/N=C(/C(=O)NC1CN2CC(C(=O)O)=C(C(=O)O)N2C1=O)c1csc(N)n1 (stereo not given)
4 | – | 3.16 h⁻¹ | – | – | 13.2 min | CO/N=C(/C(=O)NC1CCN2CC(C(C)=O)=C(C(=O)O)N2C1=O)c1csc(N)n1 (stereo not given)
5 | – | 0.724 h⁻¹ | 57.6 min | – | – | CO/N=C(\C(=O)NC1CN2CC(C(C)=O)=C(C(=O)O)N2C1=O)c1csc(N)n1 (stereo not given)
6 | – | 1.75 h⁻¹ | 24 min | – | – | CO/N=C(/C(=O)NC1CCN2CC(C#N)=C(C(=O)O)N2C1=O)c1csc(N)n1 (stereo not given)
7 | – | – | – | 0.248 h⁻¹ | – | CC1(C)S[C@@H]2[C@H](NC(=O)COc3ccccc3)C(=O)N2[C@H]1C(=O)O [PENICILLIN V]

Reference: ChEMBL document CHEMBL1125703, “Synthesis, hydrolysis rates, supercomputer modeling, and antibacterial activity of bicyclic tetrahydropyridazinones” (J Med Chem, 1991)
